# Assay results published in PubChem BioAssay AID504383 (The Scripps Research Institute Molecular Screening Center, 2011).
# The campaign covered roughly 2,500 compounds. About 1,200 (48%) were called active. So high a share suggests a set chosen from earlier hits. This is one part of the list. Unmarked numbers belong to inactive results.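 Rule for the calls: active = mean activation above the low control average plus 3 SD, as set in the primary screen (cut at about 12% in these data); inactive = the rest.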
# Biological target: Troponin I, cardiac muscle (Homo sapiens) + Troponin T, cardiac muscle (Homo sapiens) + Troponin C, slow skeletal and cardiac muscles (Homo sapiens) (UniProt P19429+P45379+P63316)
# Assay: calcium sensitizers of cardiac thin filaments – biochemical, IANBD-TnC fluorescence, triplicate, confirmation (AID 504383);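 note: 0% = DMSO at 0.472 mM calcium and 100% = DMSO at 2.9 mM calcium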
# Conditions: IANBD-labeled cardiac RTF, Ca2+ sensitivity fluorescence; at 7.2 µM; hits give high values; scaled from EC20 to saturating calcium; tested at EC20 calcium, 0.472 mM
# Summary of the method: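 Assay system: labelled regulated thin filament protein complex; schedule: 15 min compound incubation with filaments at 25 °C; benchmarks: low control EC20 calcium, high control EC100 calcium; reagent: Ca2+ 0.472 mM, EC20 level; doses: one dose, 7.2 µM nominal; evaluation: fluorescence gain scaled between EC20 and EC100 calcium controls; signal: filament fluorescence intensity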
row,SMILES,activation
1,C=CCOc1ccccc1CNc1cccc(F)c1,7.46%
2,COc1ccc(-c2cc(C(F)(F)F)c3c(N)c(C(=O)NCCSC)sc3n2)cc1,5.88%
3,CCOC(=O)c1c(-c2ccccc2)csc1NC(=O)/C(C#N)=C/c1ccc(O)c(OC)c1,23.8% (active)
4,COCCn1c(SCC#N)nnc1-c1ccc([N+](=O)[O-])cc1,4.93%
5,Nc1ccc2nc3c(=O)[nH]c(=S)[nH]c3nc2c1,28.7% (active)
6,COc1ccc(NC(=O)C2CC2)cc1OC1CCCC1,-0.05%
7,CCC(=Cc1ccccc1OC)c1ccncc1,17.2% (active)
8,CC1(c2cccc(Br)c2)NC(=O)NC1=O (stereo not drawn),52.2% (active)
9,COc1cccc(/C=N/c2nc3ccccc3[nH]2)c1O,6.09%
10,C[n+]1ccc(/C=C/c2c[nH]c3ccc(F)cc23)cc1,5.69%
11,COc1ccc(Nc2cccc3ccccc23)cc1,199% (active)
12,COCCN(C(=S)Nc1cccc(OC)c1)C1CCN(C(C)=O)CC1,12.8% (active)
13,CS(=O)(=O)N(CC(=O)NCCSCc1ccccc1)c1ccccc1,7.88%
14,Cc1ccsc1/C=C/C1=Cc2c(sc(NC(=O)CSc3n[nH]c(N)n3)c2C#N)C(C)(C)C1,6.84%
15,CCCc1ccc(C(=O)NNc2cc(Cl)ccc2Cl)cc1,1.21%
16,CCN1CCN(Cc2c(O)ccc3c2O/C(=C\c2ccccc2)C3=O)CC1,17.9% (active)
17,O=C(c1cc(-c2cccs2)nn1-c1ccccc1)N1CCN(S(=O)(=O)c2ccccc2)CC1,3.27%
18,COc1cc(OC)c(-c2c3cc(O)c(=O)cc-3oc3cc(O)c(O)cc23)cc1OC,19.3% (active)
19,CCOC(=O)N1CCC(NC(=O)c2cccs2)CC1,6.98%
20,Cc1cc2cc(C=C(C#N)C#N)c(Cl)nc2cc1C,1.28%
21,CN1CC=C2C(C#N)=C(N)C(C#N)(C#N)[C@H](c3cccc(Cl)c3)C2C1 (stereo partly drawn),24.5% (active)
22,N#C/C(=C\C=C\c1ccccc1)c1nc(-c2ccc3c(c2)OCO3)cs1,7.13%
23,COc1ccc(N2C(=O)C3C(C2=O)C(C(=O)c2ccc(Cl)cc2)N2CCCC32)cc1 (stereo not drawn),8.37%
24,CC(O)Cc1cn([C@@H](CCCCN)C(=O)N2CCNCC2)nn1 (stereo partly drawn),2.6%

row,SMILES,activation
1,COc1cccc(N=C2NC(=O)/C(=C/c3cc([N+](=O)[O-])ccc3O)S2)c1,9.82%
2,CC(=O)NC(Cc1ccc(F)c(F)c1)C(=O)NC1CCN(S(=O)(=O)c2ccc(C)cc2)CC1 (stereo not drawn),6.59%
3,CC(C)(C)C(=O)c1sc2nc(-c3cccs3)cc(C(F)(F)F)c2c1N,12.4% (active)
4,COC(=O)C1CSc2[nH]c(=O)sc2C1c1ccccc1 (stereo not drawn),8.86%
5,COc1ccccc1/C=[N+](\[O-])C1SC(=S)N(C)C1(C)C (stereo not drawn),8.76%
6,O=C(CCN1C(=O)/C(=C/c2cccs2)SC1=S)NNC(=O)c1cccc(O)c1,7.19%
7,COc1ccc(-n2nc3c(N4CCC(C(=O)N5CCC(C)CC5)CC4)nnc(C)c3c2C)cc1,2.83%
8,O=C(Cc1ccccc1Cl)Nc1cccnc1,22.6% (active)
9,Cc1cccc(C)c1NC(=O)CNC(=O)Cc1ccc(Br)cc1,10.9%
10,CCOC(=O)C1=C(C)N=c2s/c(=C/c3ccc(OCC(=O)O)cc3)c(=O)n2C1c1ccc(SC)cc1 (stereo not drawn),5.43%
11,COC1C(CO)OC(n2c3c(Cl)cccc3c3c4c(c5c6cccc(Cl)c6[nH]c5c32)C(=O)NC4=O)C(O)C1O (stereo not drawn),2.74%
12,Cc1nn(C)c(C(=O)N2CCc3ccccc32)c1Br,66.9% (active)
13,O=C(C1=NN(c2ccccc2)C2C(=O)N(c3ccccc3Cl)C(=O)C12)c1ccccc1 (stereo not drawn),13.6% (active)
14,N#C/C(=C\c1c[nH]c2ccccc12)C(=O)Nc1ncc(Cc2ccc(Cl)cc2Cl)s1,30.3% (active)
15,COc1cccc(/C=C/C(=C2\C(=O)N(c3ccccc3)N=C2C)c2ccc(Br)cc2)c1OC,4.48%
16,Nc1ccc2c(c1)C/C(=C/c1ccco1)C2=O,22% (active)
17,CCCn1c(=O)c(C(=O)NNC(=O)c2ccccc2[N+](=O)[O-])c(O)c2ccccc21,18.9% (active)
18,CN1CCc2c(sc(/N=C/c3ccco3)c2C(N)=O)C1,10.3%
19,COc1ccc(/C=C2\Oc3cc(OCC(N)=O)ccc3C2=O)cc1OC,6.98%
20,COc1ccc(C(=O)OC/C(O)=C(\C#N)c2nc3ccccc3[nH]2)cc1S(=O)(=O)N1CCOCC1,-0.63%
21,COc1ccc(C)cc1NC(=O)C12CCC(C)(C(=O)O1)C2(C)C (stereo not drawn),26.8% (active)
22,CCCCCC(C)NC(=S)NC(=O)c1cc(S(=O)(=O)N2CCOCC2)ccc1C (stereo not drawn),6.76%
23,CCN(CC)c1ccc2c(c1)oc(=O)c1c(Cl)cc(=O)oc12,63.5% (active)
24,CC1CN(CCCCOc2ccc3ccccc3c2)CC(C)O1 (stereo not drawn),7.54%

row,SMILES,activation
1,CN1CCCC(OC(=O)c2ccccc2Br)C1 (stereo not drawn),67% (active)
2,FC(F)(F)c1ccc(-c2nc(=S)[nH][nH]2)cc1,8.3%
3,CCCNC(=O)c1ccc(N2CCC3(CC2)CC(c2cccc(Br)c2)=NO3)c(NC(=O)c2cccc(C)c2)c1,9.93%
4,CCN(CC)c1ccc(/C=C(/C#N)C(=O)NCc2ccccc2)o1,3.76%
5,Cc1ccc(C(=O)NNC(=O)CSc2nnc(-c3ccncc3)n2-c2ccc(C)cc2)cc1,7.51%
6,c1ccc2c(c1)CN1CCCC1=N2,3.94%
7,Cc1nc([N+](=O)[O-])c(Sc2nc3ccccc3n2C)n1Cc1ccccc1,46.8% (active)
8,COc1cc(/C=C/C(=O)c2ccc3c(c2)OCO3)cc(Cl)c1O,15.6% (active)
9,O=C(O)CCC(=O)NNC(=O)c1ccc(-c2ccccc2)cc1,104% (active)
10,COc1ccc(OC)c(-n2nnnc2SCC(=O)NCCc2ccccc2)c1,12.5% (active)
11,Fc1ccc(CN2CCCN(C(=S)Nc3ccc(F)cc3)CC2)cc1,54% (active)
12,CC(=O)c1cc(NC(=O)c2ccc(Cl)cc2)c(=O)oc1/C=C/N(C)C,5.44%
13,COc1cc(/C=C/C(=O)CC(=O)/C=C/c2ccc(O)c(OC)c2)ccc1O,9.89%
14,CCCC(NC(=O)CCc1c(C)c2cc3c(-c4ccccc4)coc3cc2oc1=O)C(=O)O (stereo not drawn),181% (active)
15,Cc1ccc(/C=C2/SC(=O)NC2=S)o1,29.6% (active)
16,CCn1c(=O)c(C(=O)CN2CCCc3ccccc32)c(N)n(Cc2ccccc2)c1=O,60% (active)
17,O=C(NCC1CCCO1)c1c(O)nc2sccn2c1=O (stereo not drawn),17.7% (active)
18,COc1cc(/C=C2\SC(=O)NC2=O)ccc1Oc1ccc([N+](=O)[O-])cn1,81% (active)
19,CC1(C)CC(N2CCCC2)=CC(=[N+]2CCCCC2)C1,16% (active)
20,CCOC(=O)/C(=N\Nc1ccc(C(C)=O)cc1)c1csc(Nc2ccccc2)n1,11.1%
21,O=C(O)c1cccc(-c2ccc(/C=N/Nc3ccc([N+](=O)[O-])cc3)o2)c1,12.7% (active)
22,CCOC(=O)Cc1csc(CC(N)=O)n1,4.59%
23,Cc1nnc(-c2ccccc2)c(=O)n1/N=C/c1c(O)ccc2ccccc12,5.78%
24,CCN(CC)c1ccc(/C=c2\sc3nc4ccccc4n3c2=O)c(O)c1,41.3% (active)

row,SMILES,activation
1,COc1ccccc1NS(=O)(=O)c1cc([N+](=O)[O-])ccc1N/N=C/c1c(C)[nH]c2ccccc12,27.9% (active)
2,O=C(Nc1ccc(Cl)cn1)C1COc2ccccc2O1 (stereo not drawn),54.7% (active)
3,Cc1cccc(N2C(=O)c3cccc4c(N)ccc(c34)C2=O)c1,0.54%
4,CCCCNc1nc(-c2ccccc2)nc(-n2ccnc2)n1,15.9% (active)
5,CC1=CC2=NC(=O)/C(=C\c3ccc(-c4cccc(Cl)c4)o3)C(=N)N2O1,101% (active)
6,Cc1cc(C)n2nc(C(=O)N3CCCC(Nc4ccc(C(C)C)cc4)C3)cc2n1 (stereo not drawn),11.9% (active)
7,O=C1S/C(=C\c2ccc(N3CCOCC3)o2)C(=O)N1Cc1c(F)cccc1Cl,788% (active)
8,CCOC(=O)/C(C#N)=C/c1ccc(N2CCN(Cc3ccccc3)CC2)cc1,285% (active)
9,CCOc1cccc(NC(=O)/C(C#N)=C\c2cn(CC(=O)O)c3ccccc23)c1,7.03%
10,COc1ccc(-c2csc(N3CCN(c4cc5c(cc4Cl)nc(-c4ccncc4)n5CCOCCO)CC3)n2)cc1,2.85%
11,Cc1ccc(NC(=O)Nc2ccc(F)cc2)cc1Cl,20.6% (active)
12,COc1ccc(CNCc2cccc(Cl)c2)cc1,4.73%
13,O=C(c1cccc(F)c1)N1CCN(C(=O)c2cc(-c3ccc(Cl)cc3Cl)on2)CC1,3.41%
14,Cc1ccc(C(=O)NN2C(=O)/C(=C/c3cn(C)c4ccccc34)SC2=S)cc1,19.4% (active)
15,COc1cc2nc(/C=C/c3ccc(N(C)C)cc3)sc2cc1SC,-0.52%
16,COC1=CC2(O)CCCC2=CC1=O (stereo not drawn),6.42%
17,Oc1[nH]c2ccccc2c1N=Nc1ccccc1Cl,4.59%
18,Cc1ccc(C)c(C(=O)CSc2n[nH]c(C(C)C)n2)c1,128% (active)
19,CCOC(=O)C1(Cc2cccc(OC)c2)CCN(Cc2ccon2)CC1,12.7% (active)
20,Cc1ccc(N2C(=O)C3C(C(=O)c4ccccc4)=NN(c4ccccc4)C3C2=O)cc1 (stereo not drawn),29.5% (active)
21,N#Cc1ccc(S(=O)(=O)NC2CCCCNC2=O)cc1 (stereo not drawn),93.6% (active)
